Source: article PMC3923374 (Analytical biochemistry, 2013)

Columns and labels:
sigma-2 receptor = target: T1, sigma-2 receptor (Rattus norvegicus, UniProt Q5U3Y7); experiment: radioligand competition with [3H]RHM-1 in rat liver membranes; format: binding; conditions: read-out: Ki for sigma-2 receptors
T1 sequence (Q5U3Y7 1-176): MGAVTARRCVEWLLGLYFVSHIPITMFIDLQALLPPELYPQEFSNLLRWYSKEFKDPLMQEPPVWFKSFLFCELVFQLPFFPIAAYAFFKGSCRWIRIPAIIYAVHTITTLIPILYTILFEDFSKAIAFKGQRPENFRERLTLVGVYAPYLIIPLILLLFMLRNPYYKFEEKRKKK
Procedure, shortened: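 Rat liver membrane homogenate (~300 μg protein) in 50 mM Tris-HCl, pH 8.0, incubated 60 min at 25°C with 1 nM [³H]RHM-1 (80 Ci/mmol) and test compound at 0.1 nM–10 μM. Stopped with cold 10 mM Tris-HCl/150 mM NaCl, pH 7.4, filtered onto glass-fiber filters presoaked 1 h in 50 mM Tris-HCl, washed three times ice-cold, scintillation counted. Nonspecific binding: 10 μM haloperidol.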

sigma-1 receptor = sigma-1 receptor (Cavia porcellus, UniProt Q60492); experiment: radioligand competition with [3H]; format: binding; conditions: read-out: Ki for sigma-1 receptors
sigma-1 receptor, sequence (Q60492 whole entry): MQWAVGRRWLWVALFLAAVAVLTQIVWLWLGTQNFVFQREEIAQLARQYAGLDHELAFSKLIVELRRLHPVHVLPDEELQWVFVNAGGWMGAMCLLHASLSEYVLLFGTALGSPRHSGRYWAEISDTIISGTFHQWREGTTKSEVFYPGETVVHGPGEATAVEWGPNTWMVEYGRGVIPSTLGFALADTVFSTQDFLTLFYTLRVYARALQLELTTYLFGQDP

For O[C@@H](CN1[C@@H]2CC[C@H]1CC(c1ccccc1)C2)c1cccc(Br)c1 (some centres unmarked) [RHM-138], which Ki (sigma-2 receptor) is on record?
The Ki was 12.3 nM.

And the Ki (sigma-1 receptor)?
Its Ki is 544 nM.
